The source made the active and inactive calls. The calls are words filed in the database; no cut-off is given here.
How the values were obtained:
[1] = molecular target: T1, Hepatocyte growth factor receptor (Homo sapiens, UniProt P08581); assay: Inhibition of recombinant c-Met (unknown origin) using poly (Glu, Tyr) 4:1 as substrate incubated for 60 mins by ELISA
[2] = Selectivity ratio of IC50 for human AGS cells to IC50 for mouse BAF3 cells expressing TPR-MET; format: ADME, cell-based
Summary of the method: (§1)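 Both IC50s in each ratio come from one proliferation assay. Cells were seeded and exposed the next day to a range of concentrations for 72 h, then read by SRB or MTT. IC50s were fitted by four-parameter concentration–response, with each concentration at least in triplicate and at least 2 experiments. BaF3/TPR-Met is murine pre-B BaF3 transfected with TPR-MET and puromycin-selected.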

[3] = Selectivity ratio of IC50 for human SNU1 cells to IC50 for human MKN45 cells; format: ADME, cell-based; settings: mkn-45
[4] = molecular target: Mast/stem cell growth factor receptor Kit (Homo sapiens) (UniProt P10721); assay: Inhibition of recombinant c-Kit (unknown origin) using poly (Glu, Tyr) 4:1 as substrate at 1000 nM incubated for 60 mins by ELISA relative to control
Summary of the method: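 Recombinant tyrosine kinases assayed on wells precoated with poly(Glu,Tyr)4:1 (20 µg/mL). ATP 10 µmol/L in HEPES pH 7.4 buffer with MgCl2, MnCl2, Na3VO4 and DTT; compound in 1% DMSO, 1% DMSO as control. Reaction 60 min at 37 °C. Phosphotyrosine detected with PY99 and HRP anti-mouse, o-phenylenediamine, A490. Inhibition % relative to control; two experiments.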

[5] = molecular target: T1, Hepatocyte growth factor receptor; assay: Inhibition of c-Met in human EBC1 cells assessed as reduction in AKT phosphorylation at Serine 473 at 10 nM after 1 hr by Western blot analysis; format: cell-based
Summary of the method: (§2)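 EBC-1 or MKN45 cells treated with compound 1 h at 37 °C without HGF, then lysed in 1× SDS sample buffer. Lysates run on 10% SDS-PAGE and transferred to nitrocellulose. Probed with antibodies to c-Met, phospho-c-Met, phospho-ERK1/2, phospho-AKT, AKT and GAPDH, then HRP secondary. ECL detection.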

[6] = molecular target: T1, Hepatocyte growth factor receptor; assay: Inhibition of c-Met phosphorylation at Tyrosine 1235 in human MKN45 cells at 10 nM after 1 hr by Western blot analysis; format: cell-based; settings: MKN-45; summary of the method: as §2
[7] = Antiproliferative activity against human U87MG cells after 72 hrs by SRB or MTT assay; format: functional, cell-based, U-87MG ATCC; settings: U-87 MG
Summary of the method: (§3)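 Cells seeded, exposed next day to a range of concentrations for 72 h. Growth read by sulforhodamine B or MTT. IC50 from four-parameter concentration-response fit. Each concentration tested at least in triplicate, with at least 2 experiments.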

[8] = tested on: 786-0; assay: Antiproliferative activity against human 786-0 cells after 72 hrs by SRB or MTT assay; format: functional, cell-based; settings: 786-0, 72 h; summary of the method: as §3
[9] = Antiproliferative activity against human HCT116 cells after 72 hrs by SRB or MTT assay; format: functional, cell-based; settings: HCT-116, 72 h; summary of the method: as §3
[10] = tested on: NCI-H358; assay: Antiproliferative activity against human NCI-H358 cells after 72 hrs by SRB or MTT assay; format: functional, cell-based; settings: NCI-H358, 72 h; summary of the method: as §3
[11] = tested on: NCI-H596; assay: Antiproliferative activity against human NCI-H596 cells after 72 hrs by SRB or MTT assay; format: functional, cell-based; settings: NCI-H596, 72 h; summary of the method: as §3
[12] = Antiproliferative activity against human SNU16 cells after 72 hrs by SRB or MTT assay; format: functional, cell-based; settings: SNU-16, 72 h; summary of the method: as §3
[13] = molecular target: T1, Hepatocyte growth factor receptor; assay: Inhibition of c-Met in human NCI-H441 cells assessed as inhibition of HGF-induced cell invasion after 24 hrs by crystal violet staining based microscopic analysis
Summary of the method: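 NCI-H441 cells, 1.5×10^5 in serum-free medium, placed in upper Transwell chamber (8 µm pores; Matrigel-coated for invasion). Lower chamber serum-free medium ± HGF 100 ng/mL, with compound. After 24 h at 37 °C, non-migrated cells removed. Traversed cells stained with 0.1% crystal violet 15 min and imaged in 5 fields per filter. Three independent experiments.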

[14] = Antitumor activity against human MKN45 cells xenografted in athymic nude mouse assessed as tumor growth inhibition at 12.5 mg/kg, po bid for 21 days measured twice a week during compound dosing relative to control; format: functional; settings: MKN-45, po, 504 h, read-out: TGI
Summary of the method: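 Nude mice bearing s.c. tumours. Cells were first grown s.c. to 700–800 mm³, then 1.5 mm³ fragments were transplanted s.c. into the right flank. Mice were randomised at 100–200 mm³ (n=6 treated, n=12 vehicle) and dosed orally twice daily for 21 days. Caliper measurement twice weekly; TV = length×width²/2. TGI taken on the final day versus vehicle; Student's t test.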

[15] = Selectivity ratio of IC50 for human PANC1 cells to IC50 for human MKN45 cells; format: ADME, cell-based; settings: panc-1
Summary of the method: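 Each cell line was seeded in 96-well plates, then exposed the next day to a range of compound concentrations for 72 h. Growth was read by SRB or MTT assay, and IC50 was fitted by a four-parameter concentration-response curve. Each concentration was run at least in triplicate, in at least 2 experiments. BaF3/TPR-Met are murine pre-B BaF3 cells transfected with TPR-MET cDNA and selected in puromycin.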

[16] = Selectivity ratio of IC50 for human 786-0 cells to IC50 for human EBC1 cells; format: ADME, cell-based; summary of the method: as §1
[17] = Selectivity ratio of IC50 for human 786-0 cells to IC50 for human MKN45 cells; format: ADME, cell-based; settings: mkn-45; summary of the method: as §1
[18] = Selectivity ratio of IC50 for human 786-0 cells to IC50 for mouse BAF3 cells expressing TPR-MET; format: ADME, cell-based; summary of the method: as §1
[19] = Selectivity ratio of IC50 for human Bel7404 cells to IC50 for human MKN45 cells; format: ADME, cell-based; summary of the method: as §1
[20] = Selectivity ratio of IC50 for human NCI-H358 cells to IC50 for human MKN45 cells; format: ADME, cell-based; summary of the method: as §1
[21] = Selectivity ratio of IC50 for human NCI-H292 cells to IC50 for human MKN45 cells; format: ADME, cell-based; summary of the method: as §1
[22] = Selectivity ratio of IC50 for human NCI-H292 cells to IC50 for mouse BAF3 cells expressing TPR-MET; format: ADME, cell-based; summary of the method: as §1
[23] = Selectivity ratio of IC50 for human NCI-H3122 cells to IC50 for mouse BAF3 cells expressing TPR-MET; format: ADME, cell-based; summary of the method: as §1
[24] = Selectivity ratio of IC50 for human BGC823 cells to IC50 for human MKN45 cells; format: ADME, cell-based; settings: bgc-823; summary of the method: as §1
[25] = Selectivity ratio of IC50 for human SPCA4 cells to IC50 for human EBC1 cells; format: ADME, cell-based; settings: spc-a4
[26] = Selectivity ratio of IC50 for human SPCA4 cells to IC50 for human MKN45 cells; format: ADME, cell-based, SPC-A4; settings: SPCA4 cells versus MKN45 cells
[27] = Selectivity ratio of IC50 for human SPCA4 cells to IC50 for mouse BAF3 cells expressing TPR-MET; format: ADME, cell-based; settings: SPCA4 cells versus BAF3 cells expressing TPR-MET
[28] = molecular target: Tyrosine-protein kinase Mer (Homo sapiens) (UniProt Q12866); settings: 1000 nM
Tyrosine-protein kinase Mer (Homo sapiens), sequence (Q12866 whole entry): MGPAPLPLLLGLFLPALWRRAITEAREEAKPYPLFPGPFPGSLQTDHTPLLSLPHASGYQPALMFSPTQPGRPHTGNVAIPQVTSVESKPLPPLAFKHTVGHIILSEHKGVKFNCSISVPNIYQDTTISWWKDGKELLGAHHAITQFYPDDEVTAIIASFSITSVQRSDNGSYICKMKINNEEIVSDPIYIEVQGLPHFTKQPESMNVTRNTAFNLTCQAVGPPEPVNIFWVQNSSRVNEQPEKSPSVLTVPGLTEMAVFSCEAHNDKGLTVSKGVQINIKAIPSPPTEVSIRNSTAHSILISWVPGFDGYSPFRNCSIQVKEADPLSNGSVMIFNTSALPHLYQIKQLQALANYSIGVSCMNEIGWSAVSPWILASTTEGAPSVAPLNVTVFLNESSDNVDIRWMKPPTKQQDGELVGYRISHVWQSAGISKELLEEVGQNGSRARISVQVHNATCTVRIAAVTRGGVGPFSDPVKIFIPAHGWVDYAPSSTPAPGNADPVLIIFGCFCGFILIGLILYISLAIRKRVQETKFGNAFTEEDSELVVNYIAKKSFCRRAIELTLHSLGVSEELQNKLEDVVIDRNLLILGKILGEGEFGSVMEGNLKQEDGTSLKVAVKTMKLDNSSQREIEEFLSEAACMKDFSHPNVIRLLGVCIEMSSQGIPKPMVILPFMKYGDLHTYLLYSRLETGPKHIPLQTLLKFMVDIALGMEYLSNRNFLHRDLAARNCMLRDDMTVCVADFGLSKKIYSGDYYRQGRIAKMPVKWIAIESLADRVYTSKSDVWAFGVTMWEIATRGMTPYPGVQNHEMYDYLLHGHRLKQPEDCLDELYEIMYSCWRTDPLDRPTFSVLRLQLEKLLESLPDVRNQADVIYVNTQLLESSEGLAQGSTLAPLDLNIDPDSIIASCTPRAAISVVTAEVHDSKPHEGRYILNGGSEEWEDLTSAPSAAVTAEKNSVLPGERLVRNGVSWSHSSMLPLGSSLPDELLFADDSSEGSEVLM

T1 sequence (P08581 whole entry): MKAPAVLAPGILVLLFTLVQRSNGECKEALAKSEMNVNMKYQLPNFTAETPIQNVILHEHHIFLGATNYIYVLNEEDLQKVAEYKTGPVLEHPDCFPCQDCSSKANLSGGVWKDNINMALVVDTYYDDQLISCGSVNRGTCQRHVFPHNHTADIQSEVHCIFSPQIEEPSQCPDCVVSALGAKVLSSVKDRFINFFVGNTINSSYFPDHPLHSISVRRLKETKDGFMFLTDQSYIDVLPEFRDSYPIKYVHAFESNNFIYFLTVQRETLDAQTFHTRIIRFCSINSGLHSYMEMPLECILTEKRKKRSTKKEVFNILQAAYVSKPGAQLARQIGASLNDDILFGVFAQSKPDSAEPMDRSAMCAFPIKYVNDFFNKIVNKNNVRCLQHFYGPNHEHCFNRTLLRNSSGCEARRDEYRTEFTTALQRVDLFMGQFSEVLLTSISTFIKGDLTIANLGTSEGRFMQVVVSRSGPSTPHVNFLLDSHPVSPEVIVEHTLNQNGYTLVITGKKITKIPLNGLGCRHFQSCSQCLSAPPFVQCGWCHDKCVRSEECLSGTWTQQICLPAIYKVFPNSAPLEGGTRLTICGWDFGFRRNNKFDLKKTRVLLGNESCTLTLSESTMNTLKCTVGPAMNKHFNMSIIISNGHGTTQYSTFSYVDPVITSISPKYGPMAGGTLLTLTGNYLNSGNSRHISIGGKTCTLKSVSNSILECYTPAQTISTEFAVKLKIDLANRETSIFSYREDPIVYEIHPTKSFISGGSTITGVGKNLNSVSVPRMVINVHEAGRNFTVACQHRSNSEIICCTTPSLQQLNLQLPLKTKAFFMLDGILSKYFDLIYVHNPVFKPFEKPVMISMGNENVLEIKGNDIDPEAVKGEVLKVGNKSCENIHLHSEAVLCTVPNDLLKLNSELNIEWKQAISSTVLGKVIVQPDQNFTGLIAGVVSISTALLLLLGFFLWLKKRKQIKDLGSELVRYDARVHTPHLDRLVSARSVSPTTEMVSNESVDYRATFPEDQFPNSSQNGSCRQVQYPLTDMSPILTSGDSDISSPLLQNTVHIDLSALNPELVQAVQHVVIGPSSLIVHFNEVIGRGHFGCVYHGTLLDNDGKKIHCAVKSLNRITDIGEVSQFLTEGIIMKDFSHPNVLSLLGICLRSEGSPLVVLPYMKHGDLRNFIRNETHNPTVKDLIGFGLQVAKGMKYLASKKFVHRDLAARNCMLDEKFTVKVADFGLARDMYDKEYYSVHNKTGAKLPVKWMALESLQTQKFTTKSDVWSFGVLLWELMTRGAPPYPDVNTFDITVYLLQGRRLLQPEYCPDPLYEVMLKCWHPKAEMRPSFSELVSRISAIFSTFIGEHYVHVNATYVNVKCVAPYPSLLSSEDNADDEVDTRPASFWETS
Mast/stem cell growth factor receptor Kit (Homo sapiens), sequence (P10721 whole entry): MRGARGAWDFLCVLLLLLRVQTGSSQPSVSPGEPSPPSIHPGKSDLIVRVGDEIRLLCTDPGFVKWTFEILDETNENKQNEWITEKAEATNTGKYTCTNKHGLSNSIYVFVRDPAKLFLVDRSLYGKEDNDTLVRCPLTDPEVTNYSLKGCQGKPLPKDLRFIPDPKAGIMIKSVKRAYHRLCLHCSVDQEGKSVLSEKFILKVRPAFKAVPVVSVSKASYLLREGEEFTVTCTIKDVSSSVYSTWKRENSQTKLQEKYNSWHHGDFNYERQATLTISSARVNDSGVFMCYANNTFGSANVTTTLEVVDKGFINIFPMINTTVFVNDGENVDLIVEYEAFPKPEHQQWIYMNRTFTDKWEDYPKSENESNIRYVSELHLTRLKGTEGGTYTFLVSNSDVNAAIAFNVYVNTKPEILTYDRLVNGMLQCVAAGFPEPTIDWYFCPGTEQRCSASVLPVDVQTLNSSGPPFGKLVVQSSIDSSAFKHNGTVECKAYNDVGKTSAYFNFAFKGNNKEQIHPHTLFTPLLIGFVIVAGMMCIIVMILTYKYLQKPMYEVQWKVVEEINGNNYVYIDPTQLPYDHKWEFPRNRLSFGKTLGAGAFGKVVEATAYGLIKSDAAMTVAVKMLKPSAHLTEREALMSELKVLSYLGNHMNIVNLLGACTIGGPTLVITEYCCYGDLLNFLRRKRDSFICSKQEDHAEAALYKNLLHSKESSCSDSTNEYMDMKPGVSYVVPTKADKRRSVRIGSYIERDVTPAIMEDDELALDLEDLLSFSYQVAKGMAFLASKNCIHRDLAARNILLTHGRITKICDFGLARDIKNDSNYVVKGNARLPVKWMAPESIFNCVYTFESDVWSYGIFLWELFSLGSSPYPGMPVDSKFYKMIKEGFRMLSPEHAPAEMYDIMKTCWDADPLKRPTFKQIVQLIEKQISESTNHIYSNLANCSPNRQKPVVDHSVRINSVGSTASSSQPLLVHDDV

**Q.** With `Fc1ccc(-c2cnc3nnc(C(F)(F)c4ccc5ncccc5c4)n3n2)cc1` as the compound, how does the IC50 [1] read?
**A.** 0.00024 µM

**Q.** And the “Ratio IC50” value [2]?
**A.** 10000

**Q.** What about the “Ratio IC50” value [3] of the same compound?
**A.** 10000

**Q.** What about the inhibition [4] of the same compound?
**A.** 32.1%

**Q.** And the inhibition [5]?
**A.** Active

**Q.** And the inhibition [6]?
**A.** Active

**Q.** And the IC50 [7]?
**A.** > 10 µM

**Q.** And the IC50 [8]?
**A.** > 10 µM

**Q.** What about the IC50 [9] of the same compound?
**A.** > 10 µM

**Q.** And the IC50 [10]?
**A.** > 10 µM

**Q.** And the IC50 [11]?
**A.** > 10 µM

**Q.** And the IC50 [12]?
**A.** > 10 µM

**Q.** And the inhibition [13]?
**A.** Dose-dependent effect

**Q.** And the inhibition in vivo at 12.5 mg/kg [14]?
**A.** 80.1%

**Q.** And the “Ratio IC50” value [15]?
**A.** 10000

**Q.** And the “Ratio IC50” value [16]?
**A.** 10000

**Q.** What about the “Ratio IC50” value [17] of the same compound?
**A.** 10000

**Q.** What about the “Ratio IC50” value [18] of the same compound?
**A.** 10000

**Q.** And the “Ratio IC50” value [19]?
**A.** 10000

**Q.** What about the “Ratio IC50” value [20] of the same compound?
**A.** 10000

**Q.** And the “Ratio IC50” value [21]?
**A.** 10000

**Q.** What about the “Ratio IC50” value [22] of the same compound?
**A.** 10000

**Q.** What about the “Ratio IC50” value [23] of the same compound?
**A.** 10000

**Q.** What about the Ratio IC50 [24] of the same compound?
**A.** > 10000

**Q.** And the Ratio IC50 [25]?
**A.** > 10000

**Q.** What about the selectivity ratio [26] of the same compound?
**A.** > 10000

**Q.** And the selectivity ratio [27]?
**A.** > 10000

**Q.** What about the inhibition [28] of the same compound?
**A.** 13.5%

Reference: ChEMBL document CHEMBL3797175, “Discovery of 6-(difluoro(6-(4-fluorophenyl)-[1,2,4]triazolo[4,3-b][1,2,4]triazin-3-yl)methyl)quinoline as a highly potent and selective c-Met inhibitor” (Eur J Med Chem, 2016)
